V1aR counter – activates human V1a receptor in oxytocin agonist counter-screen; P37288; CHO-V1R cells, Fluo-8 calcium fluorescence, agonist mode; 0% DMSO, 100% 3 nM vasopressin; activation, % at 3 µM; actives 0.25% (n = 320,000); AID 2797;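 active = activation above the mean activation of all tested compounds plus 3 SD, per screening run, cut at about 20% in these data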;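 note: signal is peak over basal fluorescence ratio across a 100 second FLIPR read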
Target sequence (P37288 whole entry, looked up): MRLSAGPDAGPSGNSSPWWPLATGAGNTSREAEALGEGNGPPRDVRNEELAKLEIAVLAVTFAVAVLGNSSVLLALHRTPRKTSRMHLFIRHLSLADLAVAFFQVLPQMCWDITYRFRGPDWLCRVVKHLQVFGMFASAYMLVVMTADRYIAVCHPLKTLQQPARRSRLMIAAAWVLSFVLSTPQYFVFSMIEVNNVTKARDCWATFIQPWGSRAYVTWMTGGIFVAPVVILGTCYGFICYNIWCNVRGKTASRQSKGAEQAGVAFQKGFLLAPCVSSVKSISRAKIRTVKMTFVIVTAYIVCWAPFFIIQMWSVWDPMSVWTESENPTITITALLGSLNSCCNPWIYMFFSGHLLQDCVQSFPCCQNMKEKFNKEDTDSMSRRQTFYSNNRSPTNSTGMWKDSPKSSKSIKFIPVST
TAAR1 ag – human TAAR1 agonism | Q96RJ0 | CHO RD-HGA16 TAAR1, Fluo-8 calcium fluorescence; vehicle wells 0%, saturating PEA agonist 100% | activation, % at 3 µM | actives 0.99% (n = 360,000) | AID 624467;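 active = activation above the mean activation of all test compounds in the run plus 3 SD, cut at about 38% in these data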
Target sequence (Q96RJ0 whole entry, looked up): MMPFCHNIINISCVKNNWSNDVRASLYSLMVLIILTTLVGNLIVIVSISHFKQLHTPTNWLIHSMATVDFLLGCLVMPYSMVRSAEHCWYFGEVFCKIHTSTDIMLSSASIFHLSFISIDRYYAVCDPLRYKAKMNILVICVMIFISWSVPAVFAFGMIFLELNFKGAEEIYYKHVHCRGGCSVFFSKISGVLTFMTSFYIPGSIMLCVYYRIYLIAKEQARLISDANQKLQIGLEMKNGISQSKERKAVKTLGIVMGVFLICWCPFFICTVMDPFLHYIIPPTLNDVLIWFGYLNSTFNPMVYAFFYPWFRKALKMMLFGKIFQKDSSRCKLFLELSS
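Test system: RD-HGA16 (CHO) cells co-expressing Gα16 and hTAAR1 / Benchmarks: DMSO vehicle as 0%, PEA at EC100 as 100% / Repeats: no replicates (n 1) / Measure: % activation from peak over basal fluorescence ratio, DMSO-to-PEA scaled / Timing: 17-24 h plating, Fluo-8 75 min 37 °C, 30 min RT / Technique: kinetic Fluo-8 calcium fluorescence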
OXTR agonist – agonists of human oxytocin receptor | activation, % at 3 µM | AID 2435 | P30559 | CHO-OTR cells, Fluo-8 calcium fluorescence; normalized: DMSO 0%, oxytocin 100% | actives 0.32% (n = 320,000);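 active = activation above the mean of all tested compounds plus 3 SD, cutoff set per screening run, cut at about 20% in these data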;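 note: peak over basal fluorescence ratio from a 100 s FLIPR kinetic read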
OXTR potentiator – potentiators of human oxytocin receptor; P30559; CHO-OTR cells, Fluo-8 calcium fluorescence, potentiator mode; 0% = oxytocin EC15, 100% = EC100; activation, % at 3 µM; actives 0.061% (n = 320,000);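 active = activation above that plate's cutoff, the mean activation of tested compounds plus 3 SD, cut at about 6.6% in these data, passing the limit was not always enough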;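 note: 100% uses oxytocin at 75 nM as the full agonist control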
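Dosing: Single dose, 3.0 µM nominal final compound concentration | Material: Human OTR in CHO cells | Technique: Kinetic Fluo-8 calcium fluorescence | Benchmarks: EC15 oxytocin alone as 0%, 75 nM oxytocin as 100% | Probe or stimulus: Oxytocin at about EC15, sub-maximal agonist stimulus | Incubation: Compound 6 min at room temperature before oxytocin, 100 s read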
TAAR1 antagonist – human TAAR1 antagonism. CHO RD-HGA16 TAAR1, Fluo-8 calcium fluorescence, antagonist. inhibition, % at 3 µM. actives 1.5% (n = 360,000);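 active = inhibition above a per-plate cutoff, the mean inhibition of test compounds on that plate plus 3 SD, cut at about 49% in these data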;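 note: 0% = DMSO plus EC80 beta-PEA response and 100% = DMSO alone without agonist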
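System: CHO RD-HGA16 cells bearing hTAAR1. Reagent: EC80 β-phenethylamine stimulus. Schedule: seeding 17-24 h prior, 75-min 37 °C, 30-min RT dye loading. Signal: Fluo-8 intracellular calcium dye fluorescence, real-time kinetic reads. Read-out: % inhibition from peak post-agonist over basal fluorescence ratio. Benchmarks: vehicle wells and EC80 agonist wells. Replicates: n of 1.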
nonsel antag count – counter-screen for TAAR1 antagonists: nonselective antagonists | actives 77% (n = 2,400) | shares compounds with TAAR1 antagonist | inhibition, % at 3 µM | AID 651780 | counterscreen cell line, calcium fluorescence, antagonist mode; in the data active = inhibition above about 22%;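 note: CHO-Ga16 host cells stimulated with ATP at an EC80 level; 0% = agonist EC80 plus vehicle and 100% = vehicle without agonist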
TAAR1 antag conf – human TAAR1 antagonism, confirmed; shares compounds with TAAR1 antagonist; TAAR1-expressing cells, fluorescence antagonist read-out; actives 40% (n = 2,400); AID 651785; inhibition, % at 3 µM; in the data active = inhibition above about 49%;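 note: CHO-Ga16 host cells challenged with agonist PEA near its EC80; 0% = agonist at EC80 plus vehicle and 100% = vehicle with no agonist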
Ga16 ag counter – nonselective Ga16 agonism, counter-screen; Ga16-expressing cells, calcium fluorescence, agonist counterscreen; shares compounds with TAAR1 antagonist; AID 651953; activation, % at 3 µM; actives 18% (n = 2,400); in the data active = activation above about 12%;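 note: 0% = vehicle wells and 100% = saturating stimulus response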
TAAR1 ag counter – activates human TAAR1 in antagonist counter-screen; shares compounds with TAAR1 antagonist; hTAAR1 cell line, fluorescence activation, agonist mode; activation, % at 3 µM; actives 2% (n = 2,400); in the data active = activation above about 37%;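 note: CHO cells stably expressing TAAR1 with calcium dye readout; 0% = DMSO vehicle and 100% = full agonist response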
The depositor's hits bear a star; · = not tested or not shown. Most compounds without a hit are left out; they make up all but 2.3% or so of the library.

SMILES	V1aR counter	TAAR1 ag	OXTR agonist	OXTR potentiator	TAAR1 antagonist	nonsel antag count	TAAR1 antag conf	Ga16 ag counter	TAAR1 ag counter
Cc1onc(-c2ccccc2Cl)c1C(=O)Nc1cccc(-c2nc3ncccn3c2C)c1	0.5	16.9	0.1	-2.8	107.1*	15.8	19.2	6.1	11.8
CC(C)[C@H](NS(=O)(=O)c1ccc2c(c1)OCCO2)C(=O)OCC(=O)Nc1cc(Cl)ccc1Cl	4.5	21.2	3.9	-7.3	75.6*	38.8*	61.1*	11.2	11.1
Brc1ccc(-c2nc(N/N=C/c3cccnc3)c3ccccc3n2)cc1	0.9	15.3	0.1	-16.2	78.2*	31.3*	48.6*	7.0	3.9
Cc1nnc(SCC(=O)Nc2nsc(-c3ccc(C(C)(C)C)cc3)n2)s1	4.0	2.4	-0.7	-7.3	58.6*	31.7*	38.9	7.1	4.4
Cc1ccc2nc(-c3cccc(-c4cccc(Cl)c4)c3)c(NCc3ccccc3)n2c1	0.0	9.9	-1.7	-11.0	72.5*	32.3*	33.0	2.2	3.5
CC(C)NS(=O)(=O)c1ccc(Oc2ncc(C(F)(F)F)cc2Cl)cc1	5.5	28.3	1.5	-23.0	-24.5	·	·	·	·
COC(=O)c1cc2c(c3c4ccccc4n(S(=O)(=O)c4cccc(C)c4)c13)C(=O)N(Cc1ccc(N(C)C)cc1)C2	·	-0.4	·	·	-1.0	·	·	·	·
CCN1CCN(c2ccc(NC(=O)c3cccc(OCc4ccccc4)c3)cc2)CC1	3.8	17.7	6.1	-7.5	-1.3	·	·	·	·
COc1ccc2[nH]c(=O)c(CN(CCO)S(=O)(=O)c3ccc(C)cc3)cc2c1	-1.2	0.4	-0.6	-4.0	-2.8	·	·	·	·
N/C(=N\c1nc2ccccc2o1)NC(=O)c1ccccc1NC(=O)c1ccccc1	0.9	12.2	0.7	-9.9	64.8*	33.2*	36.5	2.8	-0.7
CCOc1ccccc1NC(=O)CNC(=O)c1nn(-c2ccc(OC)c(OC)c2)c(=O)c2ccccc12	-0.5	17.4	-2.4	-5.2	59.8*	30.1*	41.1	7.1	14.3
CCC(C)CN1C(=O)CN(S(C)(=O)=O)CC1(C)C(=O)Nc1c(C)cccc1C (stereo unspecified)	·	-0.5	·	·	6.4	·	·	·	·
Oc1ccccc1N=N/C(=N/Nc1ccccc1O)c1ccccc1	0.1	1.4	-0.2	3.1	-1.9	·	·	·	·
O=C(Nc1cccc(-c2ccc(N3CCOCC3)nn2)c1)c1ccc([N+](=O)[O-])cc1	0.2	6.0	-1.7	-2.8	39.3	·	·	·	·
C#CCOc1ccccc1/C=N/NC(=O)c1ccccc1OCc1ccccc1	1.9	-0.2	0.5	-11.5	55.9*	16.1	36.3	3.4	4.1
COCCN(C(=O)Cc1cccs1)C(C(=O)NCc1ccc(OC)cc1)c1ccc(OC)cc1 (stereo unspecified)	0.4	9.3	-0.5	-7.2	-0.7	·	·	·	·
CCOc1ccccc1N1CCN(c2ncnc3scc(-c4ccc(OC)cc4)c23)CC1	0.2	-0.6	-0.5	-13.7	7.0	·	·	·	·
CC(C)N1CCN(c2ccc(OC[C@H]3CO[C@](Cn4cncn4)(c4ccc(Cl)cc4Cl)O3)cc2)CC1	1.1	28.5	2.3	-12.2	69.9*	31.5*	48.6*	15.4*	14.4
COc1ccc(CCNC(=O)c2cc(-c3cc(Cl)ccc3O)n[nH]2)cc1OC	15.9	14.0	6.3	-8.8	60.5*	39.0*	53.9*	12.8*	15.4
Clc1ccc(SCCOCCN2CCCCCC2)cc1	0.5	12.8	1.1	-2.0	-12.5	·	·	·	·
O=C(Nc1cc(Cl)ccc1Cl)c1ccc(OC(=O)c2ccco2)cc1	0.8	10.7	-0.5	-1.4	84.8*	24.6*	36.7	2.6	3.7
O=C(Nc1cccnc1)c1cc(-c2cccc(Br)c2)nc2ccccc12	1.6	2.1	1.1	-10.1	65.4*	26.7*	46.8	5.5	4.6
COc1cccc(C(=O)/C=C/Nc2ccc(S(=O)(=O)Nc3ccc(C(C)=O)cc3)cc2)c1	1.0	9.0	0.8	-1.2	16.2	·	·	·	·
C[C@H](O)[C@@H]1C(=O)N2CCc3c([nH]c4c(-c5ccccc5)cccc34)[C@@H]2C[C@@H]1N(C)C(=O)Nc1ccccc1	·	9.0	·	·	53.5*	30.9*	26.3	5.1	3.7
CCCCN(Cc1cc2cc(OC)ccc2[nH]c1=O)S(=O)(=O)c1ccc(C)cc1	0.9	5.0	-2.0	-23.7	77.0*	13.5	48.2	6.5	21.6
SMILES	V1aR counter	TAAR1 ag	OXTR agonist	OXTR potentiator	TAAR1 antagonist	nonsel antag count	TAAR1 antag conf	Ga16 ag counter	TAAR1 ag counter
O=C(CCSCc1cccc(F)c1)NCCc1ccccc1	0.0	19.1	-2.2	-6.1	55.9*	3.7	68.8*	7.2	25.8
CC1CCc2cc(F)ccc2N1C(=O)CSc1nnc2c(n1)[nH]c1ccccc12 (stereo unspecified)	1.2	13.3	-0.5	-17.7	56.2*	34.0*	58.0*	7.3	9.3
CCC(C(=O)NN1C(=O)c2ccccc2C1=O)c1ccccc1 (stereo unspecified)	-0.1	-0.1	1.9	-10.0	-12.7	·	·	·	·
O=C(c1n[nH]c2ccccc12)N1CCN(S(=O)(=O)c2ccccc2)CC1	2.7	3.6	1.0	-7.8	11.0	·	·	·	·
CC(=O)c1cccc(NC(=O)c2cccc3c(-c4cccc(C(N)=O)c4)coc23)c1	·	13.2	·	·	85.4*	41.5*	56.2*	12.7*	10.8
COc1ccc(OC)c(-c2cc(C(=O)N/N=C/c3ccc(F)cc3)c3ccccc3n2)c1	-0.2	2.4	-0.6	-4.1	-18.3	·	·	·	·
CC1Nc2ncnc(N3CCN(c4ccccc4)CC3)c2N(Cc2ccc(Br)cc2)C1=O (stereo unspecified)	0.1	29.2	0.3	-13.4	57.2*	17.8	35.7	7.5	7.0
COc1ccc(CS(=O)(=O)CC(C)(O)c2ccc(Cl)cc2)cc1 (stereo unspecified)	0.4	-2.2	-2.3	-10.9	3.5	·	·	·	·
COc1ccc(Cl)c(-c2cc(C(=O)NCc3ccco3)[nH]n2)c1	·	1.0	·	·	-5.3	·	·	·	·
CCc1c(-c2ccccc2OC)ncn1Cc1cccc(-c2ccccc2)c1	·	4.9	·	·	11.7	·	·	·	·
CCn1c(N2CCN(S(=O)(=O)c3ccc(F)cc3)CC2)nc2ccccc21	10.1	10.8	10.4	-6.7	22.7	·	·	·	·
CN(CCOc1ccc(Cl)cc1)C(=O)c1cc(S(=O)(=O)N2CCOCC2)ccc1N1CCCC1	3.3	17.2	0.3	-8.6	67.4*	21.1	35.2	7.3	4.7
